Results on 74 sequences are retold here after the array DNA melting data of Ke et al. (doi:10.1101/2024.01.08.574731).

A short description of series [1]: melting temperature; fluorescence melt of hairpins on a sequencing array, two-state fit, raised by 9.35 °C to match UV melts. Conditions: sodium 0.088 M. The method in brief: (§1)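 Cy3 signals were normalised both to pre-quench Cy3 and to control constructs. They came from library hairpins carrying annealed Cy3 and quencher oligos on a sequenced MiSeq flow cell, imaged in 50 mM Na-HEPES pH 8.0, 25 mM NaCl, in 2.5 °C steps up to 60 °C. Bootstrapped two-state fits gave melting temperature and folding enthalpy, and four replicates were combined by inverse variance. Fitted temperatures were then raised by 9.35 °C to match UV melts.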

The nature of series [2]: folding enthalpy; higher = less favourable; fluorescence melt of hairpins on a sequencing array, two-state fit. The note with it: sodium 0.088 M. The gist of the method: as §1

Regarding GATCTTCAGAAAGATC ((((((....)))))), the Tm in series [1] was 41.7 °C. For the same sequence, in series [2], the folding enthalpy was -29.7 kcal/mol.
With GCTAGCGAAAGCTTAGC ((((((....))).))), in series [1], the Tm was 52.5 °C. For the same sequence, in series [2], the folding enthalpy is -22.1 kcal/mol.
In the case of GAAGCTGGAAACGGTTTC (((.(.(....).).))), the Tm in series [1] came to 26 °C. The folding enthalpy in series [2] was -10.3 kcal/mol.
For GATCATGTGGATGATC ((((((....)))))), the Tm in series [1] amounted to 47.3 °C. For the same sequence, in series [2], the folding enthalpy was -35.2 kcal/mol.
As for GTATGCGCGAAAGCGTAC (((..(((....)))))), the Tm in series [1] came to 31.3 °C. The folding enthalpy in series [2] was -9.22 kcal/mol.
As to GCTCTTCCGAAAGGAAGC (((..(((....)))))), the Tm in series [1] came to 37.2 °C. Also, the folding enthalpy in series [2] was -9 kcal/mol.
GATCGATATATCGATC ((((((....)))))): the Tm in series [1] was 56 °C. The folding enthalpy in series [2] was -41 kcal/mol.
Take GCGGATCTCCGC ((((....)))): the Tm in series [1] turned out to be 59.6 °C. For the same sequence, the folding enthalpy in series [2] is -25.3 kcal/mol.
For GCCGAGCGAAAGCTCCGC ((.((((....)))).)) the same measures were 55.7 °C and -18 kcal/mol.
Regarding GGATGGGGAAACTCGTCC (((.(.(....).).))), the Tm in series [1] was 38.5 °C. Besides, the folding enthalpy in series [2] is -25.2 kcal/mol.
For GACGGACCGAAAGGTGTC (((..(((....)))))) the same measures were 41.3 °C and -17.9 kcal/mol.
On to GCAAGGCGAAAGCGTGGC ((.(.((....)).).)), for which, in series [1], the Tm came out at 46.9 °C. Also, in series [2], the folding enthalpy is -20.2 kcal/mol.
The matching figures for GAGGTTGGAAACAGCTTC ((.(.((....)).).)): 39.9 °C and -36 kcal/mol.
In the case of GGCCGCACGAAAGTGGCC (((..(((....)))))), the Tm in series [1] is 58.9 °C. Further, the folding enthalpy in series [2] is -26.5 kcal/mol.
Consider GATCTCCCTGGAGATC ((((((....)))))), for which the Tm in series [1] turned out to be 59.4 °C. The folding enthalpy in series [2] was -43.7 kcal/mol.
Take GGCCTGGGAAACTGGGCC ((((..(....)..)))): the Tm in series [1] was 54.7 °C. Moreover, the folding enthalpy in series [2] was -38 kcal/mol.
For GATCCACTTTGGATC ((((((...)))))) the same measures were 53.1 °C and -33.3 kcal/mol.
On to GATCAGGAACTGATC ((((((...)))))), for which the Tm in series [1] stood at 60.6 °C. The folding enthalpy in series [2] was -39.4 kcal/mol.
The matching figures for GCCCCGCGAAAGCGGAGC ((.((((....)))).)): 68.1 °C and -22 kcal/mol.
On to GTGGATGGAAACATCTAC ((.((((....)))).)), for which the Tm in series [1] came out at 46.8 °C. For the same sequence, in series [2], the folding enthalpy was -31 kcal/mol.
Consider GACTGAGGAAACTCGGTC (((.(((....))).))), for which the Tm in series [1] turned out to be 50.4 °C. Also, the folding enthalpy in series [2] was -41.1 kcal/mol.
As to GTTCTCGAAAGAGATAAC ((((((....)))..))), the Tm in series [1] amounted to 28.8 °C. The folding enthalpy in series [2] is -13.9 kcal/mol.
As for GCGGAGCGAAAGCCGCGC (((..((....))..))), the Tm in series [1] came out at 66.1 °C. The folding enthalpy in series [2] is -21.1 kcal/mol.
The matching figures for GTCCGCGAAAGCGATGAC ((((((....)))..))): 38.3 °C and -15.9 kcal/mol.
Regarding GTTGAGGGAAACTTCAGC (.(((.(....).))).), in series [1], the Tm came to 31.7 °C. Also, the folding enthalpy in series [2] is -16.6 kcal/mol.
Turning to GAGGACACGAAAGTGCTC (((..(((....)))))), the Tm in series [1] was found to be 35.9 °C. The folding enthalpy in series [2] was -14.4 kcal/mol.
In the case of GATCTCAGACGAGATC ((((((....)))))), the Tm in series [1] turned out to be 51.2 °C. Further, the folding enthalpy in series [2] is -36.9 kcal/mol.
Turning to GATCGAAGGTCGATC ((((((...)))))), the Tm in series [1] was determined as 50.9 °C. Besides, the folding enthalpy in series [2] was -25.6 kcal/mol.
For GCTGCGCGAAAGCACGGC ((.(.((....)).).)), the Tm in series [1] amounted to 59.1 °C. In series [2], the folding enthalpy was -26.6 kcal/mol.
For GATCAGCGCACTGATC ((((((....)))))) the same measures were 52.5 °C and -40.4 kcal/mol.
For the sequence GATCAATAGATTGATC ((((((....)))))), in series [1], the Tm was determined as 42.5 °C. Also, in series [2], the folding enthalpy is -31 kcal/mol.
CGAGTGCGGAAACGCTCG (((..(((....)))))): the Tm in series [1] was 47.7 °C. For the same sequence, the folding enthalpy in series [2] was -21.6 kcal/mol.
For GATCAGTGCCCTGATC ((((((....)))))) the same measures were 49.9 °C and -29.9 kcal/mol.
For GCGGACGAAAGTCACGC ((((((....))).))), in series [1], the Tm was 64.8 °C. Besides, in series [2], the folding enthalpy was -20.9 kcal/mol.
Take GATCAAGTTCTTGATC ((((((....)))))): the Tm in series [1] was 49.7 °C. For the same sequence, the folding enthalpy in series [2] is -38.6 kcal/mol.
GGCATCGAAAGATGGGCC ((((((....)))..))): in series [1], the Tm came out at 46.8 °C. Also, in series [2], the folding enthalpy was -19.2 kcal/mol.
With GATCGGGACACCGATC ((((((....)))))), the Tm in series [1] came out at 66 °C. In series [2], the folding enthalpy is -38.4 kcal/mol.
Take GCATGGCGAAAGCCCAGC ((..(((....)))..)): the Tm in series [1] worked out at 46.3 °C. Moreover, the folding enthalpy in series [2] was -12 kcal/mol.
Turning to GCTTTGGCGAAAGCCAGC (((..(((....)))))), the Tm in series [1] was 38.2 °C. Besides, in series [2], the folding enthalpy is -10.1 kcal/mol.
Consider GGCTCCACGAAAGTGGCC (((..(((....)))))), for which the Tm in series [1] stood at 37.6 °C. Further, in series [2], the folding enthalpy is -11.8 kcal/mol.
GTATCCACGAAAGTGTAC (((..(((....)))))): the Tm in series [1] was determined as 21.2 °C. For the same sequence, the folding enthalpy in series [2] was -10.6 kcal/mol.
GCTGTCGAAAGACCGAGC ((((((....)))..))): the Tm in series [1] amounted to 37 °C. For the same sequence, the folding enthalpy in series [2] is -21 kcal/mol.
For GGTTAACGAAAGTTACC (((.(((....)))))), the Tm in series [1] turned out to be 43.9 °C. Moreover, the folding enthalpy in series [2] was -21.9 kcal/mol.
GTATCTGGAAACAGACAC ((.((((....)))).)): in series [1], the Tm turned out to be 30.7 °C. In series [2], the folding enthalpy is -26.2 kcal/mol.
Take CGCGGACAATTCCGCG ((((((....)))))): the Tm in series [1] came out at 62.2 °C. Also, the folding enthalpy in series [2] was -30.5 kcal/mol.
Take GAAATTGGAAACAATTTC (((((((....))))))): in series [1], the Tm stood at 51.3 °C. Further, the folding enthalpy in series [2] was -35.8 kcal/mol.
The matching figures for GACATCCGAAAGGAGGTC (((.(((....))).))): 57.9 °C and -40 kcal/mol.
Take GGCCCAGGAAACTGGGTC (.(((((....))))).): the Tm in series [1] amounted to 59.8 °C. In series [2], the folding enthalpy is -34.5 kcal/mol.
Consider GTCTTTCCGAAAGGAGAC (((..(((....)))))), for which the Tm in series [1] is 29.2 °C. Moreover, in series [2], the folding enthalpy was -10.6 kcal/mol.
GATCCAAAGATGGATC ((((((....)))))): the Tm in series [1] stood at 44.5 °C. Further, in series [2], the folding enthalpy was -26.4 kcal/mol.
For GATGACGAAAGTCGAATC ((((((....)))..))), in series [1], the Tm was found to be 33 °C. For the same sequence, the folding enthalpy in series [2] is -13.7 kcal/mol.
With GGCGAACCGAAAGGTGCC (((..(((....)))))), the Tm in series [1] came out at 53.7 °C. Also, the folding enthalpy in series [2] is -28.3 kcal/mol.
As for GTCTCCGGAAACGGAAAC ((.((((....)))).)), the Tm in series [1] was 36.3 °C. The folding enthalpy in series [2] was -16.2 kcal/mol.
On to GCGGCAGCCCGC ((((....)))), for which, in series [1], the Tm is 59.1 °C. Besides, in series [2], the folding enthalpy was -10.3 kcal/mol.
For GCTGTCCCGAAAGGGAGC (((..(((....)))))), in series [1], the Tm was found to be 41.5 °C. Also, the folding enthalpy in series [2] is -11 kcal/mol.
Consider GATCCGTAGCCGGATC ((((((....)))))), for which, in series [1], the Tm was determined as 56.1 °C. The folding enthalpy in series [2] is -47.9 kcal/mol.
In the case of GATCCGAACTCGGATC ((((((....)))))), the Tm in series [1] turned out to be 56.4 °C. Also, the folding enthalpy in series [2] was -40.9 kcal/mol.
Consider GTTTGGCGAAAGCCCAAC (((.(((....))).))), for which the Tm in series [1] was 39.1 °C. Further, in series [2], the folding enthalpy is -19.1 kcal/mol.
Consider GCATAGCGAAAGCGCTGC (((..((....))..))), for which, in series [1], the Tm turned out to be 51.3 °C. In series [2], the folding enthalpy is -16.5 kcal/mol.
GATAACGAAAGTTATC ((((((....)))))): the Tm in series [1] stood at 53.9 °C. In series [2], the folding enthalpy was -32.9 kcal/mol.
Consider GCGGCCGAAAGGCCTCGC ((((((....)))..))), for which the Tm in series [1] stood at 56.2 °C. Also, the folding enthalpy in series [2] was -12.5 kcal/mol.
As to GCGTTGCGAAAGCGAAGC ((.(.((....)).).)), the Tm in series [1] is 54 °C. Moreover, the folding enthalpy in series [2] was -20.4 kcal/mol.
Consider GCAGTGGAAACACTGC ((((((....)))))), for which the Tm in series [1] was 68.5 °C. Also, the folding enthalpy in series [2] is -32.9 kcal/mol.
In the case of GCAGCTCCGAAAGGATGC (((..(((....)))))), in series [1], the Tm stood at 41.5 °C. Further, the folding enthalpy in series [2] was -16.2 kcal/mol.
Turning to GCTCACGAAAGTGGAAGC ((((((....)))..))), in series [1], the Tm stood at 45.4 °C. Besides, the folding enthalpy in series [2] is -20.9 kcal/mol.
For GTTGGAGGAAACCCCAAC (((((.(....).))))), in series [1], the Tm was 44.5 °C. Besides, the folding enthalpy in series [2] is -35.2 kcal/mol.
For GATCATGCTTATGATC ((((((....)))))) the same measures were 48 °C and -35.9 kcal/mol.
As for GGGTGGACGAAAGTCCCC (((..(((....)))))), the Tm in series [1] is 49.7 °C. Besides, the folding enthalpy in series [2] is -12.4 kcal/mol.
The matching figures for GAAAGTGGAAACACCTTC (((.(((....))).))): 28.8 °C and -9.58 kcal/mol.
GATCTATTAATAGATC ((((((....)))))): the Tm in series [1] worked out at 45.2 °C. Further, the folding enthalpy in series [2] is -37.8 kcal/mol.
For GGTCACTCGAAAGAGACC (((..(((....)))))), in series [1], the Tm was 40.8 °C. Also, the folding enthalpy in series [2] was -24.1 kcal/mol.
Take GATCTTCGCCAAGATC ((((((....)))))): the Tm in series [1] amounted to 42 °C. For the same sequence, the folding enthalpy in series [2] is -33.7 kcal/mol.
Regarding GTCTCCGAAAGGACCGAC ((((((....)))..))), in series [1], the Tm is 28.2 °C. Besides, the folding enthalpy in series [2] was -16.9 kcal/mol.
For GTCTCTGGAAACAGAGAC (((((((....))))))) the same measures were 62.8 °C and -42.5 kcal/mol.
